Measured values: ChEMBL document CHEMBL5247578, “Effective synthesis of benzimidazoles-imidazo[1,2-a]pyrazine conjugates: A comparative study of mono-and bis-benzimidazoles for antitumor activity” (Eur J Med Chem, 2019)

Columns and labels:
OVCAR-8 = assay: Antiproliferative activity against human OVCAR-8 cells assessed as cell growth at 0.00000001 M incubated for 48 hrs by SRB assay relative to control; format: functional; conditions: dose 10 nM, read-out: Activity
Hs-578T = assay: Antiproliferative activity against human Hs-578T cells assessed as cell growth at 0.0000001 M incubated for 48 hrs by SRB assay relative to control; format: functional; conditions: dose 100 nM, read-out: Activity
Outline: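 NCI-60 five-dose mode, 10^-4 to 10^-8 M in 10-fold steps. RPMI 1640, 5% FBS, 2 mM L-glutamine; 24 h preincubation, then 48 h drug exposure at 37 °C. Stocks in DMSO at 400× the top concentration, diluted in medium with gentamicin. TCA fixation, SRB staining, absorbance at 515 nm. Percent growth from time-zero (Tz), control (C) and test (Ti) readings.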

MDA-MB-468 = assay: Growth inhibition against human MDA-MB-468 cells assessed as total growth inhibitory concentration incubated for 48 hrs by sulforhodamine B assay; format: functional
HCT-116 = assay: Growth inhibition against human HCT-116 cells assessed as total growth inhibitory concentration incubated for 48 hrs by sulforhodamine B assay; format: functional
HOP-92 = assay: Antiproliferative activity against human HOP-92 cells assessed as cell growth at 0.00001 M incubated for 48 hrs by SRB assay relative to control; format: functional; conditions: read-out: Activity
Outline: (§1)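 NCI-60 five-dose screen (10^-4 to 10^-8 M). Cells grown in RPMI 1640 with 5% FBS and 2 mM L-glutamine, plated at 5,000-40,000 cells/well and preincubated 24 h. Drug given from DMSO stock, then 48 h at 37 °C, 5% CO2. For adherent lines, cells fixed with cold TCA, SRB-stained and read at 515 nm. Percent growth taken against time-zero and untreated control.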

RXF 393 = assay: Antiproliferative activity against human RXF 393 cells assessed as cell growth at 0.0001 M incubated for 48 hrs by SRB assay relative to control; format: functional; conditions: read-out: Activity
SF-295 [1] = assay: Antiproliferative activity against human SF-295 cells assessed as cell growth at 0.00000001 M incubated for 48 hrs by SRB assay relative to control; format: functional; conditions: dose 10 nM, read-out: Activity
786-0 = assay: Growth inhibition against human 786-0 cells incubated for 48 hrs by sulforhodamine B assay; format: functional
HEK293 = assay: Cytotoxicity against human HEK293 cells assessed as reduction in cell viability at 0.00001 M incubated for 48 hrs by MTT colorimetric assay relative to control; format: toxicity, cell-based; conditions: hek293, 48 h, 10 µM
RPMI-8226 = assay: Antiproliferative activity against human RPMI-8226 cells assessed as cell growth at 0.0000001 M incubated for 48 hrs by SRB assay relative to control; format: functional; conditions: dose 100 nM, read-out: Activity
HOP-62 = assay: Antiproliferative activity against human HOP-62 cells assessed as cell growth at 0.0000001 M incubated for 48 hrs by SRB assay relative to control; format: functional; conditions: dose 100 nM, read-out: Activity; outline: as §1
ACHN = assay: Antiproliferative activity against human ACHN cells assessed as cell growth at 0.00001 M incubated for 48 hrs by SRB assay relative to control; format: functional; conditions: read-out: Activity
Outline: (§2)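 NCI-60 five-dose screen over 10^-4–10^-8 M (10-fold dilutions). Cells grown in RPMI 1640 with 5% FBS and 2 mM L-glutamine, seeded at 5,000–40,000 cells/well and preincubated 24 h. Drug from DMSO stock, 48 h at 37 °C, 5% CO2. Adherent cells TCA-fixed and stained with 0.4% SRB; A515 read. Percent growth = (Ti−Tz)/(C−Tz)×100, or (Ti−Tz)/Tz×100 when Ti<Tz.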

SF-295 [2] = assay: Antiproliferative activity against human SF-295 cells assessed as cell growth at 0.000001 M incubated for 48 hrs by SRB assay relative to control; format: functional; conditions: read-out: Activity
OVCAR-4 = assay: Antiproliferative activity against human OVCAR-4 cells assessed as cell growth inhibition by measuring lethal concentration incubated for 48 hrs by sulforhodamine B assay; format: functional; conditions: read-out: LC50 (the source's name)
EKVX = assay: Antiproliferative activity against human EKVX cells assessed as cell growth at 0.00001 M incubated for 48 hrs by SRB assay relative to control; format: functional; conditions: read-out: Activity; outline: as §1
DU-145 = assay: Antiproliferative activity against human DU-145 cells assessed as cell growth at 0.00000001 M incubated for 48 hrs by SRB assay relative to control; format: functional; conditions: dose 10 nM, read-out: Activity; outline: as §2
MDA-MB-231 = assay: Antiproliferative activity against human MDA-MB-231 cells assessed as cell growth at 0.0001 M incubated for 48 hrs by SRB assay relative to control; format: functional; conditions: read-out: Activity
SNB-75 = assay: Growth inhibition against human SNB-75 cells assessed as total growth inhibitory concentration incubated for 48 hrs by sulforhodamine B assay; format: functional
NCI-H460 = assay: Antiproliferative activity against human NCI-H460 cells assessed as cell growth at 0.0000001 M incubated for 48 hrs by SRB assay relative to control; format: functional; conditions: dose 100 nM, read-out: Activity
HCT-15 = assay: Antiproliferative activity against human HCT-15 cells assessed as cell growth at 0.000001 M incubated for 48 hrs by SRB assay relative to control; format: functional; conditions: read-out: Activity; outline: as §1
UACC-257 = assay: Antiproliferative activity against human UACC-257 cells assessed as cell growth at 0.0000001 M incubated for 48 hrs by SRB assay relative to control; format: functional; conditions: dose 100 nM, read-out: Activity
BT-549 = assay: Growth inhibition against human BT-549 cells assessed as total growth inhibitory concentration incubated for 48 hrs by sulforhodamine B assay; format: functional
A549 = assay: Antiproliferative activity against human A549 cells assessed as cell growth at 0.000001 M incubated for 48 hrs by SRB assay relative to control; format: functional; conditions: read-out: Activity; outline: as §2
SNB-19 = assay: Antiproliferative activity against human SNB-19 cells assessed as cell growth at 0.0000001 M incubated for 48 hrs by SRB assay relative to control; format: functional; conditions: dose 100 nM, read-out: Activity
OVCAR-3 [3] = assay: Antiproliferative activity against human OVCAR-3 cells assessed as cell growth at 0.0001 M incubated for 48 hrs by SRB assay relative to control; format: functional; conditions: read-out: Activity
IGROV-1 = assay: Antiproliferative activity against human IGROV-1 cells assessed as cell growth at 0.00000001 M incubated for 48 hrs by SRB assay relative to control; format: functional; conditions: dose 10 nM, read-out: Activity
OVCAR-3 [4] = assay: Antiproliferative activity against human OVCAR-3 cells assessed as cell growth at 0.00000001 M incubated for 48 hrs by SRB assay relative to control; format: functional; conditions: dose 10 nM, read-out: Activity
SK-MEL-2 = assay: Antiproliferative activity against human SK-MEL-2 cells assessed as cell growth at 0.0000001 M incubated for 48 hrs by SRB assay relative to control; format: functional; conditions: dose 100 nM, read-out: Activity
PC-3 = assay: Antiproliferative activity against human PC-3 cells assessed as cell growth at 0.00000001 M incubated for 48 hrs by SRB assay relative to control; format: functional; conditions: dose 10 nM, read-out: Activity
SF-539 = assay: Growth inhibition against human SF-539 cells assessed as total growth inhibitory concentration incubated for 48 hrs by sulforhodamine B assay; format: functional
OVCAR-5 = assay: Antiproliferative activity against human OVCAR-5 cells assessed as cell growth at 0.0001 M incubated for 48 hrs by SRB assay relative to control; format: functional; conditions: read-out: Activity

| SMILES | growth at 0.01 µM (OVCAR-8) [%] | growth at 0.1 µM (Hs-578T) [%] | TGI (MDA-MB-468) [nM] | TGI (HCT-116) [nM] | growth at 10 µM (HOP-92) [%] | growth at 100 µM (RXF 393) [%] | growth at 0.01 µM (SF-295 [1]) [%] | GI50 (786-0) [nM] | Activity (HEK293) [%] | growth at 0.1 µM (RPMI-8226) [%] | growth at 0.1 µM (HOP-62) [%] | growth at 10 µM (ACHN) [%] | growth at 1 µM (SF-295 [2]) [%] | CC50 (OVCAR-4) [nM] | growth at 10 µM (EKVX) [%] | growth at 0.01 µM (DU-145) [%] | growth at 100 µM (MDA-MB-231) [%] | TGI (SNB-75) [nM] | growth at 0.1 µM (NCI-H460) [%] | growth at 1 µM (HCT-15) [%] | also measured |
| --- | --- | --- | --- | --- | --- | --- | --- | --- | --- | --- | --- | --- | --- | --- | --- | --- | --- | --- | --- | --- | --- |
| c1ccc(Cn2cnc3ccc(-c4nc(-c5ccc6c(c5)ncn6C5CCCCC5)cn5ccnc45)cc32)cc1 | 106 | 104 | 4430 | 2630 | -90 | -33 | 91 | 799 | 14.53 | 113 | 86 | 11 | 74 | > 100000 | -31 | 99 | -31 | 2890 | 108 | 65 | growth at 0.1 µM (UACC-257): 105%; TGI (BT-549): 2680 nM; growth at 1 µM (A549): 106%; growth at 0.1 µM (SNB-19): 103%; growth at 100 µM (OVCAR-3 [3]): -19%; growth at 0.01 µM (IGROV-1): 97%; growth at 0.01 µM (OVCAR-3 [4]): 101%; growth at 0.1 µM (SK-MEL-2): 90%; growth at 0.01 µM (PC-3): 95%; TGI (SF-539): 2600 nM; growth at 100 µM (OVCAR-5): 21% |
| COc1ccc(-c2cn3ccnc3c(-c3ccc4ncn(C5CCCCC5)c4c3)n2)cc1 | 105 | 102 | > 100000 | 4060 | 2 | 19 | 87 | 527 | 16.51 | 108 | 93 | 13 | 18 | > 100000 | 25 | 103 | 19 | > 100000 | 107 | 42 | growth at 0.1 µM (UACC-257): 104%; TGI (BT-549): 3910 nM; growth at 1 µM (A549): 63%; growth at 0.1 µM (SNB-19): 108%; growth at 100 µM (OVCAR-3 [3]): 17%; growth at 0.01 µM (IGROV-1): 96%; growth at 0.01 µM (OVCAR-3 [4]): 100%; growth at 0.1 µM (SK-MEL-2): 92%; growth at 0.01 µM (PC-3): 96%; TGI (SF-539): 2490 nM; growth at 100 µM (OVCAR-5): 56% |
